B1: tRNA (parent)
chain: GUUCCGUUGGCGUAAUGGUAACGCGUCUCCCUCCUAAGGAGAAGACUGCGGGUUCGAGUCCCGUACGGAACG

From the RNAGym collection of RNA variant scans (doi:10.1126/science.aae0568) come the findings set out here.

Variants at the floor of the assay were thinned out.

In this data set the parent is B1. Nature of the data set: yeast fitness relative to wild type (ratio to wild type); higher = fitter; tRNA-Arg(CCU), competitive growth, 37 C, YPD. In outline: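 Changes in genotype frequencies gave Darwinian fitness relative to wild type. Frequencies were read by 100-nucleotide paired-end sequencing of gene amplicons before and after pooled Saccharomyces cerevisiae strains, carrying tRNA-Arg(CCU) gene variants at the native locus, were competed in YPD at 37°C for 24 hours in six replicates. A genotype was kept only with ≥ 100 starting reads, and estimates < 0.5 were set to 0.5.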
In the case of G12A C24U G41A, the yeast fitness was 0.544.

Regarding G12A A20C, the yeast fitness amounted to 0.875.

Turning to G12A A20G, the yeast fitness turned out to be 0.923.

On to C11U U28C C29G A57G, for which the yeast fitness is ≤ 0.5.

As for G12A A21G A40U G67U, the yeast fitness is ≤ 0.5.

With G12A A40U A45G C60A, the yeast fitness was ≤ 0.5.

In the case of C11U U32C C33U C62U A65G, the yeast fitness is ≤ 0.5.

G12A A15U C33A A36U C62U: the yeast fitness was ≤ 0.5.

Regarding G12A C27G G50A, the yeast fitness was ≤ 0.5.

Take G12A C22G C29U: the yeast fitness was determined as 0.551.

As for G12A C22A C24A A65U, the yeast fitness is ≤ 0.5.

Consider G12A A15C G58C, for which the yeast fitness was ≤ 0.5.

As for C11U U35C A70G, the yeast fitness was found to be 0.641.

For the variant C11U U19G C27U C29G, the yeast fitness is ≤ 0.5.

As to G12A A21G C34U G67U, the yeast fitness was ≤ 0.5.

On to G12A A20C C29A, for which the yeast fitness was ≤ 0.5.

On to G12A C24U G25A C30U C46A, for which the yeast fitness was 0.571.

Turning to G12A A20G U26C C31G C33U A42U G67C, the yeast fitness is ≤ 0.5.

G12A C24G U26G G39C C49G A65G: the yeast fitness is ≤ 0.5.

With C11U U26A C60A, the yeast fitness is ≤ 0.5.

Regarding G12A A20G A21U A40G, the yeast fitness is ≤ 0.5.

On to G12A A15G G25C C30G G67C, for which the yeast fitness is ≤ 0.5.

Consider G12A C30G A40C, for which the yeast fitness was ≤ 0.5.

As to C11U U53C, the yeast fitness stood at 0.652.

On to G12A A21C C31U, for which the yeast fitness was ≤ 0.5.

Consider C11U U26G U32A A43C U53C A70U, for which the yeast fitness was ≤ 0.5.

For the variant G12A A43U A45C G50C C60U, the yeast fitness is ≤ 0.5.

Regarding C11U U26A A43U A65C A70G, the yeast fitness was ≤ 0.5.

As for C11U U59A C60U, the yeast fitness was 0.543.

Consider G12A A21G C46G G51A G67C, for which the yeast fitness was ≤ 0.5.

As to G12A A70U, the yeast fitness was 0.99.

With G12A A70G, the yeast fitness worked out at 1.02.

Take G12A C24A A36U A37G C61U G67U: the yeast fitness was ≤ 0.5.

With G12A A15U C24G G63C, the yeast fitness was ≤ 0.5.

For the variant G12A A14G, the yeast fitness was determined as 0.958.

With G12A A15U C24U G44C G52C A69U, the yeast fitness is ≤ 0.5.

In the case of G12A A15G C24A A36U C61U G67U, the yeast fitness worked out at 0.761.

For the variant C11U U35C A42G, the yeast fitness was ≤ 0.5.

Take G12A C30G U59A: the yeast fitness is ≤ 0.5.

Take G12A A65G: the yeast fitness is 0.98.

Turning to G12A A65U, the yeast fitness was 0.861.

As for G12A C24G A40C A43C C46U C49U G68C A69U, the yeast fitness was ≤ 0.5.

C11U U28C C29G C60A: the yeast fitness is ≤ 0.5.

For the variant G12A A40C A65C, the yeast fitness was found to be 0.655.

For the variant C11U U54C A57G, the yeast fitness stood at 0.553.

As for C11U U19G A65C, the yeast fitness is 0.696.

As for G12A C24U C49G G56C G58A, the yeast fitness was ≤ 0.5.

Regarding G12A A14C U16C C31U C49G C60A, the yeast fitness was ≤ 0.5.

Turning to C11U U53A C62A, the yeast fitness was ≤ 0.5.

As for G12A C30U A40U C49A G56A A57U, the yeast fitness is ≤ 0.5.

Regarding C11U U54C G56A, the yeast fitness was ≤ 0.5.

In the case of G12A C24G C29A, the yeast fitness is ≤ 0.5.

As for G12A A15C C62U C66G, the yeast fitness was ≤ 0.5.

In the case of G12A C29G A65U, the yeast fitness was 0.58.

With C11U U26A A36U, the yeast fitness was ≤ 0.5.

Take C11U U53C A57C: the yeast fitness is ≤ 0.5.

For the variant C11U U28C G44C A69C A70C, the yeast fitness is ≤ 0.5.

For the variant G12A A42C, the yeast fitness was found to be 0.89.

As to G12A A42U, the yeast fitness is 0.856.

Consider G12A C29A, for which the yeast fitness stood at 0.652.

As to G12A C29G, the yeast fitness was determined as 0.61.

Turning to G12A C24U C55G A70U, the yeast fitness came to 0.531.

As for G12A A15G G48C A57U, the yeast fitness is ≤ 0.5.

With G12A A20G G48A, the yeast fitness turned out to be 0.63.

As for G12A C24U C27A, the yeast fitness was found to be 0.575.

In the case of G12A C22G C27A, the yeast fitness came out at 0.663.

On to G12A C27G A43U, for which the yeast fitness was determined as 0.53.

Consider G12A C24G C62G, for which the yeast fitness is ≤ 0.5.

Turning to G12A A15U C22A U26A C33G G38C G41C A43C U47G G67C, the yeast fitness is ≤ 0.5.

Take C11U U19G A69U: the yeast fitness stood at 0.782.

Take G12A C29A C60U: the yeast fitness is ≤ 0.5.

With G12A A15U G17A, the yeast fitness was ≤ 0.5.

Take G12A A42U C61G: the yeast fitness is 0.505.

In the case of C11U U59A A69C, the yeast fitness turned out to be 0.537.

Turning to G12A A20U G23C U32C A69G, the yeast fitness is ≤ 0.5.

On to G12A A40C G58C U59C G63A, for which the yeast fitness was ≤ 0.5.

G12A C24G U35A A36G A40C G67A: the yeast fitness was ≤ 0.5.

Turning to C11U U26G C30A A43C U53C C66U A70C, the yeast fitness is ≤ 0.5.

Take G12A A37U: the yeast fitness is 0.653.

For G12A A14G C24G C31U C55A, the yeast fitness is ≤ 0.5.

For G12A A21G G44A C46U A69C, the yeast fitness was 0.507.

As for G12A A43U A45C, the yeast fitness is ≤ 0.5.

Turning to G12A A21G C34U C62A A69U, the yeast fitness was ≤ 0.5.

Take G12A A21G A40U: the yeast fitness came out at 0.564.

Regarding G12A C24A U26G A43C C62G G63A C66G A69G, the yeast fitness was ≤ 0.5.

G12A A14G C30G A70U: the yeast fitness was found to be 0.616.

Take C11U U26C U47C: the yeast fitness turned out to be 0.799.

For C11U U26C U47A, the yeast fitness came to 0.555.

In the case of G12A C22A C24A, the yeast fitness is ≤ 0.5.

With G12A C24A C34A C49A G63U G67A, the yeast fitness is ≤ 0.5.

As for G12A A40G C46A, the yeast fitness was 0.752.

Consider G12A A20C A65U, for which the yeast fitness turned out to be 0.57.

G12A A21C G23A C46G U53C: the yeast fitness was ≤ 0.5.

Consider G12A C30A C31G U54G, for which the yeast fitness was ≤ 0.5.

For G12A A14U C66A A70G, the yeast fitness was ≤ 0.5.

In the case of G12A A20G A45U C49G A57U, the yeast fitness was ≤ 0.5.

As to G12A A43U A45C U54C G67C, the yeast fitness worked out at 0.525.

Consider G12A C27U A37C A45G, for which the yeast fitness is ≤ 0.5.

Turning to G12A A14C C31G A65C, the yeast fitness is ≤ 0.5.

Turning to G12A C22G A43G C55A, the yeast fitness is ≤ 0.5.

C11U U26G G67C: the yeast fitness is ≤ 0.5.

Turning to C11U U28C G44C U64C, the yeast fitness was ≤ 0.5.

In the case of G12A A43G G48C, the yeast fitness came out at 0.568.

As to C11U U32G U53A C55U C61U, the yeast fitness was ≤ 0.5.

With G12A C29A A65U, the yeast fitness was ≤ 0.5.

C11U U47A: the yeast fitness turned out to be 0.808.

As to G12A A57C, the yeast fitness was found to be 0.618.

In the case of G12A A42C G50C, the yeast fitness is ≤ 0.5.

As for G12A C24A U64C, the yeast fitness was found to be 0.682.

As for C11U U47C A57G A69U, the yeast fitness was 0.565.

With G12A A45G C62U, the yeast fitness was found to be 0.531.

Take G12A C22G: the yeast fitness is 1.

Take G12A A14G A15G C27U G38A G68C: the yeast fitness is ≤ 0.5.

On to G12A A36U, for which the yeast fitness was 0.612.

On to C11U U26C U47A G50A A70C, for which the yeast fitness was ≤ 0.5.

On to G12A C22G C24A G38A, for which the yeast fitness was ≤ 0.5.

On to G12A A20C U28C, for which the yeast fitness stood at 0.664.

Take G12A A20C C24G U54A C60G C66U: the yeast fitness was ≤ 0.5.

On to G12A A45U, for which the yeast fitness came out at 1.03.

For G12A A45G, the yeast fitness worked out at 0.953.

C11U U26A C34G G68C: the yeast fitness was ≤ 0.5.

On to G12A C24G A40C A43C C46U C62A, for which the yeast fitness is ≤ 0.5.

Regarding G12A A15G C29G G48A C62U C66U, the yeast fitness was ≤ 0.5.

As for C11U U28A, the yeast fitness amounted to 0.682.

G12A C29U G56C: the yeast fitness is ≤ 0.5.

Take G12A C24U A65U G68A: the yeast fitness is ≤ 0.5.

On to C11U U64G, for which the yeast fitness turned out to be 0.739.

For the variant C11U U28C G44C, the yeast fitness came out at 0.557.

Take G12A C29U U35A G44C C61A: the yeast fitness was ≤ 0.5.

Consider G12A C27G U32G C60A, for which the yeast fitness is ≤ 0.5.

As for C11U U35C G44A, the yeast fitness was found to be 0.727.

Turning to C11U U35A G56C, the yeast fitness is ≤ 0.5.

In the case of G12A A15U C24U G44C G52C, the yeast fitness is ≤ 0.5.

On to G12A A15G C22U C31A U35G C61U A65C A69G, for which the yeast fitness was ≤ 0.5.

Regarding C11U U35C U64A, the yeast fitness was ≤ 0.5.

As to G12A A37U A42C, the yeast fitness was determined as 0.559.

On to C11U U28A C62G, for which the yeast fitness is ≤ 0.5.

Take G12A C29A A45U: the yeast fitness turned out to be 0.531.

For G12A A14U A21U U32G A37G A45G C55A, the yeast fitness is ≤ 0.5.

For G12A A40C C66U, the yeast fitness is 0.532.

Take G12A A15C C46G G58C C61A: the yeast fitness is ≤ 0.5.

Take G12A A21G C46G G51A A69U: the yeast fitness was ≤ 0.5.

With G12A A15G C27A, the yeast fitness is ≤ 0.5.

G12A A20G A21G C22G: the yeast fitness is ≤ 0.5.

On to G12A C24G A40C A43C C46U G56A G68C A69U, for which the yeast fitness was ≤ 0.5.

G12A C24A A36U: the yeast fitness is 0.666.

For G12A A14C A20C A42G G44A, the yeast fitness was ≤ 0.5.

On to G12A A20U A42C, for which the yeast fitness came to 0.692.

Regarding C11U U26A A36U A65U, the yeast fitness is ≤ 0.5.

Take G12A A15G A70U: the yeast fitness stood at 0.682.

On to G12A A15C C62G A65C, for which the yeast fitness was ≤ 0.5.

For the variant G12A A21G G39A A45G G50A A69U, the yeast fitness was ≤ 0.5.

For the variant C11U U19G A20U, the yeast fitness came out at 0.764.

Turning to G12A A20G U28A C55A G56A, the yeast fitness is 0.537.

Turning to C11U U35C A36U C46U G51A, the yeast fitness was ≤ 0.5.

As for G12A C27U A36C A42U C46U, the yeast fitness was ≤ 0.5.

As to G12A C27U U32A, the yeast fitness worked out at 0.702.

For the variant G12A C27U C30G C55U A57C, the yeast fitness worked out at 0.547.

For the variant C11U U32A C34U, the yeast fitness is ≤ 0.5.

G12A A42G C66G G67C: the yeast fitness is ≤ 0.5.

Take C11U U26C U47A G50A: the yeast fitness was ≤ 0.5.

Regarding C11U U28A A69C, the yeast fitness was 0.58.

As for C11U U28C A45U, the yeast fitness is 0.742.

As to G12A C22U A57U, the yeast fitness is ≤ 0.5.

Consider C11U U32G C62A, for which the yeast fitness came out at 0.618.

As for G12A C29G C66U, the yeast fitness was 0.574.

With G12A C24A A36C C61U G67U, the yeast fitness amounted to 0.615.
